Experimental findings from ChEMBL document CHEMBL3616369, “N-O-Isopropyl Sulfonamido-Based Hydroxamates as Matrix Metalloproteinase Inhibitors: Hit Selection and in Vivo Antiangiogenic Activity” (J Med Chem, 2015) are described below.

In one assay the test system is U-87 MG. The experiment in a line: Antiinvasive activity in human U87MG cells after 24 hrs by Transwell matrigel assay. The class given is functional, U-87MG ATCC.
In the next assay the target is T1, Interstitial collagenase (Homo sapiens, UniProt P03956).
T1 sequence (P03956 whole entry): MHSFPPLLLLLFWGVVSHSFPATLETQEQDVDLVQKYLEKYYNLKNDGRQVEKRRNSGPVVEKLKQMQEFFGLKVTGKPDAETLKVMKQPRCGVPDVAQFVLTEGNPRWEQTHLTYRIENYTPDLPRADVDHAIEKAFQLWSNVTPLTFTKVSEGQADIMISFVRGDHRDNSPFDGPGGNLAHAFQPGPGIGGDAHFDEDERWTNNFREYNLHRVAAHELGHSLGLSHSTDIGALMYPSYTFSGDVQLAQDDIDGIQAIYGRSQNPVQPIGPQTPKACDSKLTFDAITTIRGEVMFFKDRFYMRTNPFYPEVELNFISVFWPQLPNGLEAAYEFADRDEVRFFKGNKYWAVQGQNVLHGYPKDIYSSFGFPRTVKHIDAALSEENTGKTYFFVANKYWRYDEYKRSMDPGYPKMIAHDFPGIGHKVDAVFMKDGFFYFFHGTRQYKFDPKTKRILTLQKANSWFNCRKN
The experiment in a line: Inhibition of recombinant human activated-MMP1 using Mca-Lys-Pro-Leu-Gly-Leu-Dap(Dnp)-Ala-Arg-NH2 as fluorogenic substrate incubated for 4 hrs followed by substrate addition measured every 10 secs for 20 mins by fluorometric assay. In a few lines: (§1)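 Recombinant human MMPs. Pro-forms activated with APMA: MMP-2 2 mM 1 h, MMP-9 1 mM 1 h, MMP-1 2 mM 2 h, MMP-13 1 mM 35 min, all 37 °C. MMP-3 activated with trypsin 4.4 µg/mL 30 min, then soybean trypsin inhibitor. Final enzyme 0.5 (MMP-2), 1.3 (MMP-9), 1.0 (MMP-14cd), 2.0 (MMP-1), 0.66 (MMP-13), 5 nM (MMP-3). Preincubated with inhibitor 4 h at 25 °C in Tris 50 mM pH 7.5, NaCl 150 mM, CaCl2 10 mM, Brij 35 0.05%, DMSO 1%. Substrate 2 µM final; fluorescence (ex 325/em 395 nm) every 10 s for 20 min. IC50 from vi/vo = 1/(1+[I]/IC50).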

Assay [1] concerns the target T2, 72 kDa type IV collagenase (Homo sapiens, UniProt P08253). As to the kind of experiment: Inhibition of recombinant human activated-MMP2 using Mca-Lys-Pro-Leu-Gly-Leu-Dap(Dnp)-Ala-Arg-NH2 as fluorogenic substrate incubated for 4 hrs followed by substrate addition measured every 10 secs for 20 mins by fluorometric assay. In short, it runs like this: as §1
Target sequence in this assay (P08253 whole entry): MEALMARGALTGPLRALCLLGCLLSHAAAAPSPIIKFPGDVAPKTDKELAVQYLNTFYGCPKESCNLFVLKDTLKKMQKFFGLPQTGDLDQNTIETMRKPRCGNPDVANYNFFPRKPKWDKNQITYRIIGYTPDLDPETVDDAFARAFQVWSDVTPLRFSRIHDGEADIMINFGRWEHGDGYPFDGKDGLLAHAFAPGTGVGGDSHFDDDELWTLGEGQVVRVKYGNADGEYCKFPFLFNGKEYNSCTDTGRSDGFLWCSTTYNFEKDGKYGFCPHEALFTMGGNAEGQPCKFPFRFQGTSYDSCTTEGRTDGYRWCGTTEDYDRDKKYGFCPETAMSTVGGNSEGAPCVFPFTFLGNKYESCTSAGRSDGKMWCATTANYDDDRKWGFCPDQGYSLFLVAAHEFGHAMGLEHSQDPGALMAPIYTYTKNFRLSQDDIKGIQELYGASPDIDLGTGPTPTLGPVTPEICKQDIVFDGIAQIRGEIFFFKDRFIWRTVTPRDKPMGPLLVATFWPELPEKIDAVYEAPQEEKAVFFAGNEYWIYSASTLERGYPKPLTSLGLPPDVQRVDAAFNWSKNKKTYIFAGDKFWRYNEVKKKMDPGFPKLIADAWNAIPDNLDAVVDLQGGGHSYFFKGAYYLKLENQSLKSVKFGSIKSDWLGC
Assay [2] addresses T3, Matrix metalloproteinase-9 (Homo sapiens, UniProt P14780). The experiment in a line: Inhibition of recombinant human activated-MMP9 using Mca-Lys-Pro-Leu-Gly-Leu-Dap(Dnp)-Ala-Arg-NH2 as fluorogenic substrate incubated for 4 hrs followed by substrate addition measured every 10 secs for 20 mins by fluorometric assay. In a few lines:
as §1

The target in the next assay is Collagenase 3 (Homo sapiens, UniProt P45452). As to the kind of experiment: Inhibition of recombinant human activated-MMP13 using Mca-Lys-Pro-Leu-Gly-Leu-Dap(Dnp)-Ala-Arg-NH2 as fluorogenic substrate incubated for 4 hrs followed by substrate addition measured every 10 secs for 20 mins by fluorometric assay. In short, it runs like this:
as §1

The target in assay [3] is Matrix metalloproteinase-14 (Homo sapiens, UniProt P50281). As to the kind of experiment: Inhibition of recombinant human catalytic domain MMP14 using Mca-Lys-Pro-Leu-Gly-Leu-Dap(Dnp)-Ala-Arg-NH2 as fluorogenic substrate incubated for 4 hrs followed by substrate addition measured every 10 secs for 20 mins by fluorometric assay. In short, it runs like this:
as §1

Assay [4] has as its system HUVEC. The experiment in a line: Inhibition of cell migration in human HUVEC at 0.001 to 10 uM after 6 hrs using modified Boyden chambers. It counts as functional, cell-based. In a few lines: (§2)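 Modified Boyden chamber. HUVEC (5x10^4), PBS-washed, in serum-free medium with or without inhibitor in upper compartment; 10% FBS or serum-free medium below. 8 µm polycarbonate filters coated with collagen 50 µg/mL (migration, 6 h) or matrigel 1 mg/mL (invasion, overnight). Cells on lower surface ethanol-fixed, stained, counted blind in eight fields. Three experiments in duplicate; one-way ANOVA.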

The subject of assay [5] is HUVEC. As to the kind of experiment: Inhibition of FBS-induced capillary-like network organization in human HUVEC at 0.001 to 10 uM after 6 hrs by matrigel assay. The class given is functional, cell-based. In short, it runs like this: (§3)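 Matrigel (10 mg/mL) polymerized 1 h at 37 °C. HUVEC (50x10^4/well) in complete medium with 10% FBS, with or without inhibitor at various concentrations, layered on top. After 6 h, capillary-like organization imaged by inverted microscope; mesh number counted as tubulogenic efficiency.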

For assay [6], the system named is HUVEC. The experiment in a line: Inhibition of FBS-induced network efficiency of human HUVEC assessed as reduction of number of meshes at 0.001 to 10 uM after 6 hrs by matrigel assay. It counts as functional, cell-based. In short, it runs like this: as §3
The subject of assay [7] is HUVEC. As to the kind of experiment: Inhibition of PMA-stimulated MMP2 mRNA expression in human HUVEC after 24 hrs by QT-PCR analysis. It counts as functional, cell-based. In short, it runs like this:
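HUVEC starved, PMA pre-treated (30 nM, 3 h), then exposed to inhibitor for 24 h before RNA extraction. Real-time PCR with SYBR Green, 45 cycles (95 °C 10 s, 60 °C 15 s, 72 °C 15 s), with melting-curve check.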

The subject of assay [8] is HUVEC. The experiment in a line: Inhibition of PMA-stimulated MMP2 protein expression in human HUVEC after 24 hrs by Western blot analysis relative to control. It counts as functional. In a few lines:
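HUVEC (2x10^6) seeded, attached one day, starved 6 h in serum-free medium with 2% BSA. Pre-treated 3 h with 30 nM PMA, then exposed to inhibitor (10 µM) or DMSO vehicle for 24 h. Conditioned media and cell proteins collected. Equal protein on 10% SDS-PAGE, PVDF blot, milk block, anti-MMP-2, MMP-9 and β-actin antibodies, HRP/ECL detection.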
A general note: In western blotting, separated proteins are transferred to a membrane and probed.

Assay [9] addresses T2, 72 kDa type IV collagenase. As to the kind of experiment: Inhibition of MMP2 gelatinase activity in human HUVEC at 0.001 to 10 uM by gel zymography. In short, it runs like this:
(§4)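 Gelatin zymography on 10% polyacrylamide gels with 0.1% gelatin and SDS, samples unheated. Gels renatured 30 min at room temperature. Either untreated-HUVEC conditioned medium run and gel lane slices developed overnight at 37 °C in developing buffer containing inhibitor, or medium from inhibitor-treated HUVEC developed overnight without inhibitor. Coomassie stained; bands quantified by densitometry.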
Target sequence in this assay (P08253 110-660 limits assumed): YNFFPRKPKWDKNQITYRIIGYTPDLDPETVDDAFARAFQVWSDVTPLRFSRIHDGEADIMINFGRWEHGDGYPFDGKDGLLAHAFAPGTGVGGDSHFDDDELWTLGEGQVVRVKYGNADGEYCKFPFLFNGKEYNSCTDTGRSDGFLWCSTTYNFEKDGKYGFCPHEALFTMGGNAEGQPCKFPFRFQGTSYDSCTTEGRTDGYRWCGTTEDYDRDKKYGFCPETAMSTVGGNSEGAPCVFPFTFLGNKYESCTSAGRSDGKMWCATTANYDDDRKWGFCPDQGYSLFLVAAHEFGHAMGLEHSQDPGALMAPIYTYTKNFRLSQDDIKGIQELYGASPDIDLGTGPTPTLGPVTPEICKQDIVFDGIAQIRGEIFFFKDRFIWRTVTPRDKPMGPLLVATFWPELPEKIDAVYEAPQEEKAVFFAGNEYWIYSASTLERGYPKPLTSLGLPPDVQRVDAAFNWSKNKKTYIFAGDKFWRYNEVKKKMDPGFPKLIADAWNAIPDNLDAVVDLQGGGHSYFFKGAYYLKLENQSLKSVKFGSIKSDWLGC

The target of assay [10] is T3, Matrix metalloproteinase-9. The experiment in a line: Inhibition of MMP9 gelatinase activity in human HUVEC at 0.001 to 10 uM by gel zymography. In a few lines:
as §4

The test system of assay [11] is HUVEC. The experiment in a line: Inhibition of FBS-induced cell invasion in human HUVEC at 0.001 to10 uM after overnight incubation using modified Boyden chambers. It counts as functional, cell-based. In short, it runs like this: as §2
The target in another assay is Stromelysin-1 (Homo sapiens, UniProt P08254). As to the kind of experiment: Inhibition of recombinant human activated-MMP3 using Mca-Lys-Pro-Leu-Gly-Leu-Dap(Dnp)-Ala-Arg-NH2 as fluorogenic substrate incubated for 4 hrs followed by substrate addition measured every 10 secs for 20 mins by fluorometric assay. In a few lines:
as §1

Assay [12] deals with HUVEC. The experiment in a line: Inhibition of FBS-induced cell invasion in human HUVEC after overnight incubation using modified Boyden chambers. It counts as functional, cell-based. In short, it runs like this: as §2
The target of assay [13] is T2, 72 kDa type IV collagenase. As to the kind of experiment: Inhibition of MMP2 gelatinase activity in human HUVEC by gel zymography. In a few lines: as §4
Target sequence in this assay (P08253 110-660 limits assumed): as above
In assay [14] the target is T3, Matrix metalloproteinase-9. As to the kind of experiment: Inhibition of MMP9 gelatinase activity in human HUVEC by gel zymography. In a few lines:
as §4

The target of assay [15] is T2, 72 kDa type IV collagenase. The experiment in a line: Inhibition of MMP2 gelatinase activity in human HUVEC at 0.1 uM by gel zymography. In a few lines:
as §4
Target sequence in this assay (P08253 110-660 limits assumed): as above

Assay [16] deals with T3, Matrix metalloproteinase-9. The following applies: HUVEC, 0.1 uM.

Molecules are shown by their SMILES. pIC50: −log10 of the molar value. Calls of active or inactive are those of the source. The calls are words filed in the database; no cut-off is given here.

T3 sequence (P14780 whole entry): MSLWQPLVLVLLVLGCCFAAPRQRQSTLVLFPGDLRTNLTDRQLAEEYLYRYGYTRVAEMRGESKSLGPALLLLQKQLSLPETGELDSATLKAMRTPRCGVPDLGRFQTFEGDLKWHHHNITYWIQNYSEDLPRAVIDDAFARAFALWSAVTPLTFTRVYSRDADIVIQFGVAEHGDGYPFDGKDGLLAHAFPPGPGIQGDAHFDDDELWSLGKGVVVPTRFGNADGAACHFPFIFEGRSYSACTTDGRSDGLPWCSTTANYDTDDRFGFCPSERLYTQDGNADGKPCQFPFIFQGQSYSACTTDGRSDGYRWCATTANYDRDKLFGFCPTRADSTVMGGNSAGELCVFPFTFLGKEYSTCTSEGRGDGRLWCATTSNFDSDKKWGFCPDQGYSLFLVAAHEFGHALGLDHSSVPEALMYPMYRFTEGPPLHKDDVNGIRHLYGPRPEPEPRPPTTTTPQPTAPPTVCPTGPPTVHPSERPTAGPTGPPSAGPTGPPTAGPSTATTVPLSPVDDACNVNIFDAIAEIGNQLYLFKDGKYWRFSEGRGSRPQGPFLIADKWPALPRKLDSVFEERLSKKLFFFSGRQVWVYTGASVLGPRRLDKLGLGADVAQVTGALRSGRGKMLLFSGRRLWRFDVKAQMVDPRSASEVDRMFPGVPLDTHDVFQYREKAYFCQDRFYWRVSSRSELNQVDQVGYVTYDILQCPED
Stromelysin-1, sequence (P08254 whole entry): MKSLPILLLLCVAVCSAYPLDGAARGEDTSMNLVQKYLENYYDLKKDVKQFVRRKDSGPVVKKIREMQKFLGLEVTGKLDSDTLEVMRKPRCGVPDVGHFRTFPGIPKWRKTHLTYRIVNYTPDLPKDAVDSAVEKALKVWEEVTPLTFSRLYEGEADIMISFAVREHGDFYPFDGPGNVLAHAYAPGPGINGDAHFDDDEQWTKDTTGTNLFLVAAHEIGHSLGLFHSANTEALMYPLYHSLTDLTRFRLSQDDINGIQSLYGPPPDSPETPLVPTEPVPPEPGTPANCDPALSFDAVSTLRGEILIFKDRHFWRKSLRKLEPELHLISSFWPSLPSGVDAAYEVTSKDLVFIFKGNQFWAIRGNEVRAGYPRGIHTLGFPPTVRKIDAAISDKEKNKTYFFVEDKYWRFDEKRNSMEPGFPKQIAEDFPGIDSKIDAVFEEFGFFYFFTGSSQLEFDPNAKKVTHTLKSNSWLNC

Turning to `CC(C)ON([C@@H](C(=O)NO)C(C)C)S(=O)(=O)c1ccc(-c2ccccc2)cc1`, in the assay on U-87 MG, the Activity was found to be 48%.

Turning to `CC(=O)NCC[C@H](C(=O)NO)N(OC(C)C)S(=O)(=O)c1ccccc1`, the pIC50 at Interstitial collagenase was 4.59; in assay [1] it was 6.23; in [2], 5.41; at Collagenase 3 it was 5.74; in assay [3], 5.26. In addition, the inhibition entry (in the assay with HUVEC [4]; with HUVEC [5]; with HUVEC [6]; in the assay with HUVEC [7]; in [9]; in [10]) was “inactive” throughout. For the same compound, the inhibition result with HUVEC [11] is “inactive”. In the assay on HUVEC [8], the “fold change (FC)” value amounted to 0.9.

In the case of `CC(C)ON([C@H](CCNC(=O)c1ccccc1)C(=O)NO)S(=O)(=O)c1ccc(-c2ccccc2)cc1`, the pIC50 at Interstitial collagenase was 6.11; in [1], 8.82; at Stromelysin-1 it was 6.35; in [2], 8.05.

Regarding `COc1ccc(-c2ccc(S(=O)(=O)N(OC(C)C)[C@H](CCNC(C)=O)C(=O)NO)cc2)cc1`, the pIC50 on Interstitial collagenase was 6.18; on Stromelysin-1 it was 7.70; in [2], 8.70; in [3], 7.64. In addition, the inhibition entry (in the assay with HUVEC [4]; with HUVEC [5]; with HUVEC [6]; in [15]; in assay [16]) was “Active” each time. Also, the inhibition result (in the assay on HUVEC [12]; in [13]; in assay [14]) was “Dose-dependent effect” in each case.

Turning to `CC(C)ON([C@H](CCNS(C)(=O)=O)C(=O)NO)S(=O)(=O)c1ccc(-c2ccccc2)cc1`, the pIC50 at Interstitial collagenase is 6.49; in assay [1] it was 9.00; at Stromelysin-1, 7.15; in assay [2], 8.07.

Consider `COc1ccc(-c2ccc(S(=O)(=O)N(OC(C)C)[C@H](CCNC(=O)Cc3ccccc3)C(=O)NO)cc2)cc1`, for which the pIC50 was 5.85 on Interstitial collagenase, 7.44 on Stromelysin-1, 8.54 in assay [2] and 7.60 in [3].

Regarding `CC(=O)NCC[C@H](C(=O)NO)N(OC(C)C)S(=O)(=O)c1ccc(-c2ccccc2)cc1`, the pIC50 at Interstitial collagenase was 6.55; on Stromelysin-1 it was 7.33; in assay [2], 8.19.

Regarding `CC(C)ON([C@H](CCNC(=O)Cc1ccccc1)C(=O)NO)S(=O)(=O)c1ccc(-c2ccccc2)cc1`, the pIC50 is 5.89 at Interstitial collagenase, 8.85 in assay [1], 6.92 at Stromelysin-1 and 8.19 in assay [2].

The term pIC50 denotes −log10 of the IC50, conventionally taken in molar units.
